High-throughput results from PubChem BioAssay.
D1 mod: D1 CRE-luciferase signal change, two-sided – cell-based, HEK293 D1, dopamine EC30, D1 allosteric modulator project, primary screen; D(1A) dopamine receptor (Homo sapiens), P21728; dopamine EC30 potentiation; actives deviate in either direction; B-score at 10 µM; actives 5.9% (n = 58,000); AID 641, 2007;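 active = luminescence count or its row- and column-corrected plate score outside the 99.7% band of the plate's sample wells, on either side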
MMP-13 inhibitor: human MMP13 inhibitors, primary screen, biochemical, FRET peptide cleavage. Collagenase 3 (Homo sapiens), P45452. MMP-13 fTHP FRET cleavage, Mca fluorescence. inhibition, % at 4 µM. actives 0.07% (n = 65,000). AID 570, 2006;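 active = inhibition above the mean of compound-free control plate wells plus 3 SD, cut at about 14% in these data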
DAT uptake mod: changed hDAT dopamine uptake under cocaine IC80, either direction, primary screen, cocaine antagonist project, cell-based, LLC-PK1 hDAT, [14C]-dopamine uptake, MLSMR; LLC-PK1 hDAT cells, [14C]-dopamine uptake with cocaine IC80; actives deviate in either direction; B-score at 10 µM; actives 1.3% (n = 110,000); AID 449768, 2010;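 active = Z score or B-score, a plate-position-corrected score, falls beyond the plate's 99.7% confidence bounds, in either direction; inactive = both scores lie inside the 99.7% bounds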
Target sequence (Q01959 whole entry, looked up): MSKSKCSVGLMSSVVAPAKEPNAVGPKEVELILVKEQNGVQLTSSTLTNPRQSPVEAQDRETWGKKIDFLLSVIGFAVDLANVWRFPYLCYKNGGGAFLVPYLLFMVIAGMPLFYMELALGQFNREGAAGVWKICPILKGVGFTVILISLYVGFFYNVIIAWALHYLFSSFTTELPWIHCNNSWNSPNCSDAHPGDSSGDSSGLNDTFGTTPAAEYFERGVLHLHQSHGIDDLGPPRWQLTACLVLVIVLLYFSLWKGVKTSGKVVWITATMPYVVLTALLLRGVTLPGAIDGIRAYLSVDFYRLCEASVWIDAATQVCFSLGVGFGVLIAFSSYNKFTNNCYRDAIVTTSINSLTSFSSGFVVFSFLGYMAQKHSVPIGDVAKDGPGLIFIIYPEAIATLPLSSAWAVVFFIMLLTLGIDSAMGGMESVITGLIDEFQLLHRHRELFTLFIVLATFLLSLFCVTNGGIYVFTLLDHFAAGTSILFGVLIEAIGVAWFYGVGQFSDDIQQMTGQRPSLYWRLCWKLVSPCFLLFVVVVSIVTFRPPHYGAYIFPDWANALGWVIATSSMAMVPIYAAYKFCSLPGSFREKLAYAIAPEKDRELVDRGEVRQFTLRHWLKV
Candida biofilm: clotrimazole potentiators killing Candida biofilms, primary screen, with clotrimazole, Alamar Blue. C. albicans biofilm + clotrimazole. inhibition, % at 6 µM. actives 0.14% (n = 85,000);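 active = inhibition above 20%; inactive = inhibition below 20%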;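 note: preformed 24 hr biofilms exposed to compound for 48 hr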
AP complement: alternative complement pathway inhibitors, primary screen, biochemical, ELISA, human serum, orthogonally pooled compounds. LPS-coated ELISA, C3 deposition; tested in compound mixtures. inhibition, % at 5 µM. actives 0.08% (n = 62,000). AID 1235, 2008;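 active = inhibition above 30% in each of the two pooled mixtures holding the compound, so the lower value exceeds 30%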
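Medium: diluted human serum in Mg2+-EGTA GVB++. Assay system: human serum complement alternative pathway, C3 deposition onto LPS. Also added: Plate-bound LPS. Technique: Anti-C3 ELISA, OD 450 nm. Measure: percent inhibition. Incubation: 1 h at 37 °C. Dosing: 5 µM each compound, pools of ten, 50 µM per pool.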
A number is an active result; . = inactive; / = no result given. Shown is part of a subset that was picked to be rich in hits.

SMILES | D1 mod | MMP-13 inhibitor | DAT uptake mod | Candida biofilm | AP complement
C=CCN1C(=O)C(Cc2ccc(OC)cc2)S/C1=N/N=C/c1ccco1 (stereo unspecified) | / | / | . | / | /
CCOC(=O)CNc1c(-c2ccc(O)cc2)nc2ccc(Cl)cn12 | -4.4 | . | . | . | .
C=C(C)Cn1c(CCCNC(=O)C(C)(C)C)nc2ccccc21 | . | . | -9.25 | / | .
O=c1c2ccccc2nc(SCc2nnc(-c3ccccc3)o2)n1-c1ccc(F)cc1F | . | . | . | . | .
CC1(c2nnc(-c3ccncc3)o2)CC(c2ccccc2)=NO1 (stereo unspecified) | / | / | . | / | /
CCn1c2ccccc2c2nnc(SCN3C(=O)c4ccccc4C3=O)nc21 | 9.5 | . | / | . | .
CCOc1ccc(C(=O)N2CCCC2)cc1 | / | / | 5.9 | . | /
O=C(CSc1nnc(-c2ccccc2)o1)N1CCc2ccccc2C1 | . | . | / | / | .
CCOC(=O)N1CCC(N2C(=O)c3ccccc3C2Nc2cccnc2)CC1 (stereo unspecified) | . | . | . | . | .
Cn1c(CCCNC(=O)c2ccccc2)nc2ccccc21 | -3.47 | . | . | . | .
COc1ccc(NC(=O)c2ccco2)cc1NC(=O)c1cccs1 | . | . | 1.8 | . | .
CC(C)(C)OC(=O)CNC(=O)c1[nH]cnc1C(=O)N[C@@H](CCCCNC(=O)OC(C)(C)C)C(=O)OC(C)(C)C | / | / | 2.81 | / | /
NC(=O)C1=C[C@@H](c2coc3ccccc3c2=O)C[C@@H](OCCCCO)O1 | / | / | . | / | /
COc1ccc(-c2nc(-c3ccc(C(=O)O)cc3)no2)cc1 | / | / | . | / | /
COc1cccc2cc(C(=O)NCc3ccco3)c(=Nc3ccc(C(=O)O)cc3)oc12 | / | / | . | . | /
O=c1c2c3c(sc2n2cnnc2n1-c1ccccc1)N(Cc1ccccc1)CCC3 | -5.1 | . | . | . | .
C/C(Cl)=C/Cn1c(SCC(C)C)nc2c1c(=O)[nH]c(=O)n2C | 14 | . | . | . | .
Cc1nc(NC(=O)c2cc3c(s2)CCCCC3)sc1C(=O)N(C)C | . | . | 2.32 | . | .
COc1ccc(C)cc1NC(=O)c1cc2c(C)nc3ccccc3c2o1 | . | . | / | . | .
Cc1nc(SCC(=O)NCCc2ccccc2)nc(C)c1C | / | / | . | . | /
OCCSc1ncnc2c1oc1ccccc12 | . | . | . | / | .
CCn1c(CCNC(=O)c2ccc(OC)c(OC)c2)nc2ccccc21 | -4.87 | . | . | / | .
c1ccc(Cn2cc(CNc3ccccc3)nn2)cc1 | / | / | . | / | /
O=c1c2ccccc2nc2n1C(CSCc1ccc(Cl)cc1Cl)CS2 (stereo unspecified) | / | / | . | / | /
COc1ccc(-c2nnc(SCC(=O)/C(C#N)=C(\C)N)o2)cc1 | -3.2 | . | . | . | .
SMILES | D1 mod | MMP-13 inhibitor | DAT uptake mod | Candida biofilm | AP complement
CCOc1ccc(N2C(=O)CC(N3CCN(C(=O)c4ccco4)CC3)C2=O)cc1 (stereo unspecified) | . | . | . | / | .
N#Cc1ccc(-n2nccc2-c2cnc3n(c2=O)CCS3)cc1 | / | / | . | . | /
CCC(CC)C(=O)NC12CC3CC(CC(C3)C1)C2 | / | / | . | . | /
Cc1ccc(N=C2NC(=O)CS2)cc1 | / | / | . | . | /
N#CC1=C(N)C(C#N)(C#N)C(c2cccnc2)C2CN(C(=O)OCc3ccccc3)CC=C12 (stereo unspecified) | / | / | 3.9 | . | /
CCOC(=O)c1c(-c2ccccc2)cn2ccccc12 | / | / | . | / | /
CCCc1nc2oc3c(NCCN(C)C)ncnc3c2c2c1CCCC2 | 3.2 | . | . | . | .
Cn1c(=O)[nH]c(=O)c2c1nc(Br)n2CC(O)c1ccccc1 (stereo unspecified) | . | . | . | . | 41.7
COc1ccc(/C=N/NC(=O)CCc2c(C)n[nH]c2C)cc1OC | / | / | . | . | /
O=C1C2C3CC(C(Br)C3Br)C2C(=O)N1c1ccccn1 (stereo unspecified) | / | / | -7.9 | / | /
CSc1nnc(Cn2c(=O)sc3ccccc32)n1-c1ccccc1 | . | . | . | . | .
COc1ccc(C(=O)NCCCc2nc3ccccc3n2Cc2cc(C)ccc2C)cc1OC | / | / | . | / | /
COc1ccc(OCc2cccc(C(=O)O)c2)cc1 | -11 | . | . | / | .
Cc1ccnc(NC(=O)CCCOc2cc(=O)n(C)c3ccccc23)c1 | -3.3 | . | . | / | .
CC(C)(C)C(=O)NCCCc1nc2ccccc2n1CCCOc1ccc(Cl)cc1 | / | / | 3.41 | / | /
c1ccc(CN2CCN(CCCNc3ccc4nnc(-c5ccccc5)n4n3)CC2)cc1 | -5.6 | . | . | . | .
CCn1c(SCC(=O)N2CCN(c3ccccc3F)CC2)nnc1-c1ccoc1C | . | . | 2.68 | . | .
COc1ccc(S(=O)(=O)N(CCc2ccccc2)CC(=O)NC(C)C)cc1 | / | / | . | . | /
Cc1cccc(NC(=O)c2ccc(C3SCC(=O)N3CCc3ccccc3)cc2)c1C (stereo unspecified) | / | / | 2.7 | / | /
O=C(Cn1c(=O)c2c(ncn2C2CCCC2)n(Cc2ccccc2)c1=O)N1CCc2ccccc21 | -4.79 | . | . | . | .
CCOc1ccc(C(=O)Nc2cccc(C)n2)cc1 | -6.5 | . | . | . | .
CCCCCCC(=O)Nc1nc(C)c(-c2csc(Nc3cc(OC)ccc3OC)n2)s1 | / | / | 2.4 | / | /
COc1ccc(S(=O)(=O)n2nc(-c3cc(OC)c(OC)c(OC)c3)cc2N)cc1OC | . | . | . | . | .
CCOc1cc(OCC)cc(C(=O)O)c1 | / | / | . | . | /
c1ccc(Nc2c3c(nc4ncnn24)CCC3)cc1 | -4.8 | . | . | . | .
SMILES | D1 mod | MMP-13 inhibitor | DAT uptake mod | Candida biofilm | AP complement
COc1ccccc1OCC(O)Cn1c(=N)n(CCN2CCCCC2)c2ccccc21 (stereo unspecified) | -2.5 | . | . | . | /
CC(C)(C)c1ccc(OCC(=O)Nc2ccc(-c3nc4cccnc4o3)cc2)cc1 | / | / | . | . | /
O=C(NCc1ccccc1)c1cnc2n(c1=O)CCS2 | -3.47 | . | . | . | .
COc1ccc(OC)c(C2=NOC(C(=O)N3CCCc4ccccc43)C2)c1 (stereo unspecified) | / | / | . | . | /
CCCOC(=O)C1=C(C)NC2=C(C(=O)CCC2)C1c1ccc(N(C)C)cc1 (stereo unspecified) | / | . | . | . | .
COc1ccc(-c2nnn(CC(=O)N(C3CCCCC3)C(C)C(=O)NC3CCCC3)n2)cc1OC (stereo unspecified) | . | . | . | . | .
O=C(NCc1ccc(Cl)cc1)c1cnccn1 | / | / | -2.8 | . | /
COc1ccc(C(=O)c2c[nH]c3ccccc23)cc1 | -2.2 | / | . | . | .
CC(=O)N1[C@H](C)C=C[C@]1(Cc1ccccc1)C(=O)NCCN1CCOCC1 | / | / | . | / | /
COc1cccc(-c2cc(C(=O)Nc3cnn(Cc4ccccc4C)c3)no2)c1 | . | . | / | / | .
Cc1cc(C)cc(SCc2noc(C(=O)NCCCN3CCOCC3)c2C(=O)NCCCN2CCOCC2)c1 | / | / | . | / | /
CCOC(=O)C1=NN(c2ccc(OC)cc2)C(c2ccccc2)CC1=O (stereo unspecified) | / | / | -8.6 | . | /
